Measurements reported in ChEMBL document CHEMBL1145439, “Fluorine-18-labeled benzamide analogues for imaging the sigma2 receptor status of solid tumors with positron emission tomography” (J Med Chem, 2007).

Experiments:
[1] = tested on: Heart; assay: Biodistribution in heart of mouse EMT6 tumor bearing BALB/c mouse at 10 to 20 uCi after 30 mins; format: ADME, organism-based; settings: in vivo, 0.5 h
Procedure, shortened: (§1)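 EMT-6 cells (5×10^5 in 100 µL PBS) implanted s.c. in scapular region of female Balb/c mice (~2 months, 17-22 g); studied 7-10 days later at ~0.2 cm3 tumor. 18F tracer 10-20 µCi in 100-150 µL saline via tail vein; ≥4 mice per time point; tissue removed at sacrifice, weighed, gamma-counted; %ID/g calculated.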

[2] = tested on: Brain; assay: Biodistribution in brain of EMT6 tumor bearing BALB/c mouse at 10 to 20 uCi after 5 mins; format: ADME, organism-based; settings: in vivo; procedure, shortened: as §1
[3] = tested on: Adipose tissue; assay: Biodistribution in fat of mouse EMT6 tumor bearing BALB/c mouse at 10 to 20 uCi after 5 mins; format: ADME, organism-based; settings: in vivo; procedure, shortened: as §1
[4] = tested on: Adipose tissue; assay: Biodistribution in fat of mouse EMT6 tumor bearing BALB/c mouse at 10 to 20 uCi after 30 mins; format: ADME, organism-based; settings: in vivo, 0.5 h; procedure, shortened: as §1
[5] = tested on: Adipose tissue; assay: Biodistribution in fat of mouse EMT6 tumor bearing BALB/c mouse at 10 to 20 uCi after 120 mins; format: ADME, organism-based; settings: in vivo, 2 h; procedure, shortened: as §1
[6] = tested on: Liver; assay: Biodistribution in liver of mouse EMT6 tumor bearing BALB/c mouse at 10 to 20 uCi after 120 mins; format: ADME, organism-based; settings: in vivo, 2 h; procedure, shortened: as §1
[7] = tested on: Liver; assay: Biodistribution in liver of mouse EMT6 tumor bearing BALB/c mouse at 10 to 20 uCi after 5 mins; format: ADME, organism-based; settings: in vivo; procedure, shortened: as §1
[8] = tested on: Lung; assay: Biodistribution in lung of mouse EMT6 tumor bearing BALB/c mouse at 10 to 20 uCi after 60 mins; format: ADME, organism-based; settings: in vivo, 1 h; procedure, shortened: as §1
[9] = tested on: Brain; assay: Biodistribution in brain of mouse EMT6 tumor bearing BALB/c mouse at 10 to 20 uCi after 120 mins; format: ADME, organism-based; settings: in vivo, 2 h; procedure, shortened: as §1
[10] = tested on: EMT6; assay: Biodistribution in tumor of mouse EMT6 tumor bearing BALB/c mouse at 10 to 20 uCi after 120 mins; format: ADME, organism-based; settings: emt6, 2 h; procedure, shortened: as §1
[11] = tested on: Muscle tissue; assay: Biodistribution in muscle of mouse EMT6 tumor bearing BALB/c mouse at 10 to 20 uCi after 120 mins; format: ADME, organism-based; settings: in vivo, 2 h; procedure, shortened: as §1
[12] = tested on: Liver; assay: Biodistribution in liver of mouse EMT6 tumor bearing BALB/c mouse at 10 to 20 uCi after 60 mins; format: ADME, organism-based; settings: in vivo, 1 h; procedure, shortened: as §1
[13] = tested on: Heart; assay: Biodistribution in heart of mouse EMT6 tumor bearing BALB/c mouse at 10 to 20 uCi after 60 mins; format: ADME, organism-based; settings: in vivo, 1 h; procedure, shortened: as §1
[14] = tested on: Bone; assay: Biodistribution in bone of mouse EMT6 tumor bearing BALB/c mouse at 10 to 20 uCi after 5 mins; format: ADME, organism-based, Bone element; settings: in vivo; procedure, shortened: as §1
[15] = tested on: EMT6; assay: Biodistribution in tumor of EMT6 tumor bearing BALB/c mouse 10 to 20 uCi after 30 mins; format: ADME, organism-based; settings: emt6, 0.5 h; procedure, shortened: as §1
[16] = tested on: Bone; assay: Biodistribution in bone of mouse EMT6 tumor bearing BALB/c mouse at 10 to 20 uCi after 120 mins; format: ADME, organism-based, Bone element; settings: in vivo, 2 h; procedure, shortened: as §1
[17] = tested on: EMT6; assay: Biodistribution in tumor of mouse EMT6 tumor bearing BALB/c mouse at 10 to 20 uCi after 5 mins; format: ADME, organism-based; settings: emt6, 5 min; procedure, shortened: as §1
[18] = tested on: Blood; assay: Biodistribution in blood of mouse EMT6 tumor bearing BALB/c mouse at 10 to 20 uCi after 5 mins; format: ADME, organism-based; settings: in vivo; procedure, shortened: as §1
[19] = tested on: Kidney; assay: Biodistribution in kidney of mouse EMT6 tumor bearing BALB/c mouse at 10 to 20 uCi after 120 mins; format: ADME, organism-based; settings: in vivo, 2 h; procedure, shortened: as §1
[20] = tested on: Kidney; assay: Biodistribution in kidney of mouse EMT6 tumor bearing BALB/c mouse at 10 to 20 uCi after 30 mins; format: ADME, organism-based; settings: in vivo, 0.5 h; procedure, shortened: as §1
[21] = tested on: Heart; assay: Biodistribution in heart of mouse EMT6 tumor bearing BALB/c mouse at 10 to 20 uCi after 5 mins; format: ADME, organism-based; settings: in vivo; procedure, shortened: as §1
[22] = tested on: Bone; assay: Biodistribution in bone of mouse EMT6 tumor bearing BALB/c mouse at 10 to 20 uCi after 60 mins; format: ADME, organism-based, Bone element; settings: in vivo, 1 h; procedure, shortened: as §1
[23] = tested on: Lung; assay: Biodistribution in lung of mouse EMT6 tumor bearing BALB/c mouse at 10 to 20 uCi after 30 mins; format: ADME, organism-based; settings: in vivo, 0.5 h; procedure, shortened: as §1
[24] = tested on: Kidney; assay: Biodistribution in kidney of mouse EMT6 tumor bearing BALB/c mouse at 10 to 20 uCi after 5 mins; format: ADME, organism-based; settings: in vivo; procedure, shortened: as §1
[25] = tested on: Brain; assay: Biodistribution in brain of EMT6 tumor bearing BALB/c mouse at 10 to 20 uCi after 60 mins; format: ADME, organism-based; settings: in vivo, 1 h; procedure, shortened: as §1
[26] = tested on: Lung; assay: Biodistribution in lung of mouse EMT6 tumor bearing BALB/c mouse at 10 to 20 uCi after 5 mins; format: ADME, organism-based; settings: in vivo; procedure, shortened: as §1
[27] = tested on: Brain; assay: Biodistribution in brain of EMT6 tumor bearing BALB/c mouse at 10 to 20 uCi after 30 mins; format: ADME, organism-based; settings: in vivo, 0.5 h; procedure, shortened: as §1
[28] = tested on: Heart; assay: Biodistribution in heart of EMT6 tumor bearing BALB/c mouse at 10 to 20 uCi after 120 mins; format: ADME, organism-based; settings: in vivo, 2 h; procedure, shortened: as §1
[29] = tested on: Lung; assay: Biodistribution in lung of mouse EMT6 tumor bearing BALB/c mouse at 10 to 20 uCi after 120 mins; format: ADME, organism-based; settings: in vivo, 2 h; procedure, shortened: as §1
[30] = tested on: Blood; assay: Biodistribution in blood of mouse EMT6 tumor bearing BALB/c mouse at 10 to 20 uCi after 120 mins; format: ADME, organism-based; settings: in vivo, 2 h; procedure, shortened: as §1
[31] = tested on: Bone; assay: Biodistribution in bone of mouse EMT6 tumor bearing BALB/c mouse at 10 to 20 uCi after 30 mins; format: ADME, organism-based, Bone element; settings: in vivo, 0.5 h; procedure, shortened: as §1
[32] = tested on: Muscle tissue; assay: Biodistribution in muscle of mouse EMT6 tumor bearing BALB/c mouse at 10 to 20 uCi after 30 mins; format: ADME, organism-based; settings: in vivo, 0.5 h; procedure, shortened: as §1
[33] = tested on: Kidney; assay: Biodistribution in kidney of mouse EMT6 tumor bearing BALB/c mouse at 10 to 20 uCi after 60 mins; format: ADME, organism-based; settings: in vivo, 1 h; procedure, shortened: as §1
[34] = tested on: EMT6; assay: Biodistribution in tumor of mouse EMT6 tumor bearing BALB/c mouse at 10 to 20 uCi after 60 mins; format: ADME, organism-based; settings: emt6, 1 h; procedure, shortened: as §1
[35] = tested on: Muscle tissue; assay: Biodistribution in muscle of EMT6 tumor bearing BALB/c mouse at 10 to 20 uCi after 5 mins; format: ADME, organism-based; settings: in vivo; procedure, shortened: as §1
[36] = tested on: Liver; assay: Biodistribution in liver of mouse EMT6 tumor bearing BALB/c mouse at 10 to 20 uCi after 30 mins; format: ADME, organism-based; settings: in vivo, 0.5 h; procedure, shortened: as §1
[37] = Tumor to fat ratio of the drug in mouse EMT6 tumor bearing BALB/c mouse at 10 to 20 uCi after 2 hrs; format: ADME
Procedure, shortened: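 Tumor-bearing female Balb/c mice (EMT-6 s.c. allograft, ~0.2 cm3) given 10-20 µCi 18F tracer in saline i.v. via tail vein; ≥4 per group; killed 120 min later. Tissues weighed and gamma-counted; ratio = tumor %ID/g divided by that organ's %ID/g.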

[38] = tested on: Adipose tissue; assay: Biodistribution in fat of mouse EMT6 tumor bearing BALB/c mouse at 10 to 20 uCi after 60 mins; format: ADME, organism-based; settings: in vivo, 1 h; procedure, shortened: as §1
[39] = tested on: Muscle tissue; assay: Biodistribution in muscle of mouse EMT6 tumor bearing BALB/c mouse at 10 to 20 uCi after 60 mins; format: ADME, organism-based; settings: in vivo, 1 h; procedure, shortened: as §1
[40] = tested on: Blood; assay: Biodistribution in blood of mouse EMT6 tumor bearing BALB/c mouse at 10 to 20 uCi after 30 mins; format: ADME, organism-based; settings: in vivo, 0.5 h; procedure, shortened: as §1
[41] = tested on: Blood; assay: Biodistribution in blood of mouse EMT6 tumor bearing BALB/c mouse at 10 to 20 uCi after 60 mins; format: ADME, organism-based; settings: in vivo, 1 h; procedure, shortened: as §1
[42] = Displacement of [3H]DTG from sigma 2 receptor in rat liver membrane after 120 mins; format: cell membranes
Procedure, shortened: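 Rat liver membranes (~300 µg protein) incubated with ~5 nM [3H]DTG plus 1 µM (+)-pentazocine to mask σ1 sites, 120 min at room temperature; 10 µM haloperidol defines nonspecific binding; filtration and scintillation counting. One-site nonlinear regression IC50, converted to Ki by Cheng-Prusoff; mean ± SEM.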

## COc1cc2c(cc1OC)CN(CCCCNC(=O)c1cc(Br)ccc1OCC[18F])CC2
[1]
  Drug uptake: 1.55 % ID/g
[2]
  Drug uptake: 1.09 % ID/g
[3]
  Drug uptake: 2.85 % ID/g
[4]
  Drug uptake: 0.96 % ID/g
[5]
  Drug uptake: 0.15 % ID/g
[6]
  Drug uptake: 2.3 % ID/g
[7]
  Drug uptake: 32.6 % ID/g
[8]
  Drug uptake: 1.6 % ID/g
[9]
  Drug uptake: 0.2 % ID/g
[10]
  Drug uptake: 0.96 % ID/g
[11]
  Drug uptake: 0.28 % ID/g
[12]
  Drug uptake: 5.69 % ID/g
[13]
  Drug uptake: 1.04 % ID/g
[14]
  Drug uptake: 2.9 % ID/g
[15]
  Drug uptake: 2.59 % ID/g
[16]
  Drug uptake: 1.28 % ID/g
[17]
  Drug uptake: 3.28 % ID/g
[18]
  Drug uptake: 3.57 % ID/g
[19]
  Drug uptake: 1.12 % ID/g
[20]
  Drug uptake: 17.55 % ID/g
[21]
  Drug uptake: 3.74 % ID/g
[22]
  Drug uptake: 1.12 % ID/g
[23]
  Drug uptake: 3.08 % ID/g
[24]
  Drug uptake: 42.94 % ID/g
[25]
  Drug uptake: 0.32 % ID/g
[26]
  Drug uptake: 12.08 % ID/g
[27]
  Drug uptake: 0.4 % ID/g
[28]
  Drug uptake: 0.4 % ID/g
[29]
  Drug uptake: 0.51 % ID/g
[30]
  Drug uptake: 0.52 % ID/g
[31]
  Drug uptake: 1.17 % ID/g
[32]
  Drug uptake: 0.98 % ID/g
[33]
  Drug uptake: 6.92 % ID/g
[34]
  Drug uptake: 2.09 % ID/g
[35]
  Drug uptake: 1.95 % ID/g
[36]
  Drug uptake: 13.12 % ID/g
[37]
  Ratio: 6
[38]
  Drug uptake: 0.38 % ID/g
[39]
  Drug uptake: 0.58 % ID/g
[40]
  Drug uptake: 2.81 % ID/g
[41]
  Drug uptake: 1.69 % ID/g

## COc1cc2c(cc1OC)CN(CCCCNC(=O)c1cc(I)ccc1OCCF)CC2
[42]
  Ki: 1.06 nM
